Measurements: ChEMBL document CHEMBL4387760, “Synthesis of oxytocin derivatives lipidated via a carbonate or carbamate linkage as a long-acting therapeutic agent for social impairment-like behaviors” (Bioorg Med Chem, 2019)
Activity calls are given as the source filed them. The rule behind the calls is not given here.

Tests used:
Mus musculus [1] = experiment: (§1) Improvement in paternal nurturing behavior in CD38 knock out Slc:ICR mouse sire model of autism spectrum disorder assessed as increase in parental scores to retrieve pups by sires at 100 ng/100 g, ip administered as single dose measured after 24 hrs by parental retrieval test; assay type: functional, organism-based
Mus musculus [2] = experiment: as §1, with “as” for “as increase in”, “30 mins” for “24 hrs”, “test (reference value: 0 +/- 0 No units)” for “test”; assay type: functional
Mus musculus [3] = experiment: Improvement in paternal nurturing behavior in CD38 knock out Slc:ICR mouse sire model of autism spectrum disorder assessed as increase in parental scores to retrieve pups by sires at 100 ng/100 g, ip administered as single dose measured after 12 hrs by parental retrieval test; assay type: functional, organism-based
How it was run: (§2)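 This time-course test used CD38KOCC sires (Slc:ICR) paired with females. Each received a single ip dose of 100 ng/100 g body weight in PBS, with PBS as vehicle control. Paternal pup-retrieval scores were recorded at successive times after injection, including 6, 12, 24 and 48 h. Treatment effects were analysed by two-way ANOVA.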

Vasopressin V1a receptor = Vasopressin V1a receptor (Homo sapiens, UniProt P37288); experiment: Agonist activity at human V1A receptor expressed in HEK293 cells assessed as intracellular calcium level measured at 3 secs interval for 5 mins by fura-2/AM dye based micro spectrofluorometric method; assay type: functional, cell-based
How it was run: (§3)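 HEK-293 cells stably expressing the receptor (G418-selected) were loaded with fura-2/AM for 30 min at 37 °C and washed in HEPES-buffered saline, pH 7.4. Fluorescence was read at 37 °C with 340/380 nm excitation, and F340/F380 was normalized to the 10 s baseline. Responses were expressed as % of the OT maximum (OTR) or the AVP maximum (V1A), with EC50 from 3 independent experiments at 20 cells/dish.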

Vasopressin V1b receptor = target: T1, Vasopressin V1b receptor (Homo sapiens, UniProt P47901); experiment: Agonist activity at human V1B receptor expressed in HEK293 cells assessed as intracellular calcium level measured at 3 secs interval for 5 mins by fura-2/AM dye based micro spectrofluorometric method; assay type: functional, cell-based
T1 sequence (P47901 whole entry): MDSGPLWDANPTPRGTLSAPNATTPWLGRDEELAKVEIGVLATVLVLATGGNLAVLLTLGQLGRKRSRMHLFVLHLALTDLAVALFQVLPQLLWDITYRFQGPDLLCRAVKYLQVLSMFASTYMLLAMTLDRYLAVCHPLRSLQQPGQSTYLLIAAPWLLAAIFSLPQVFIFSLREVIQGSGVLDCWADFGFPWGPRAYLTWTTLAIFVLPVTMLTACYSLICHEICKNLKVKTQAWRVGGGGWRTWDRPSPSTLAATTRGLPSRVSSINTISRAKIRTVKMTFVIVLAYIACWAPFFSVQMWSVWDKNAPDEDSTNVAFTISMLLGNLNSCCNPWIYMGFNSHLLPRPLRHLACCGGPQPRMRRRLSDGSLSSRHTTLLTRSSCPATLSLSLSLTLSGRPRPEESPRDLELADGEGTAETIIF

Oxytocin receptor = target: T2, Oxytocin receptor (Homo sapiens, UniProt P30559); experiment: Agonist activity at human OTR receptor expressed in HEK293 cells assessed as intracellular calcium level measured at 3 secs interval for 5 mins by fura-2/AM dye based micro spectrofluorometric method; assay type: functional, cell-based; how it was run: as §3
T2 sequence (P30559 whole entry): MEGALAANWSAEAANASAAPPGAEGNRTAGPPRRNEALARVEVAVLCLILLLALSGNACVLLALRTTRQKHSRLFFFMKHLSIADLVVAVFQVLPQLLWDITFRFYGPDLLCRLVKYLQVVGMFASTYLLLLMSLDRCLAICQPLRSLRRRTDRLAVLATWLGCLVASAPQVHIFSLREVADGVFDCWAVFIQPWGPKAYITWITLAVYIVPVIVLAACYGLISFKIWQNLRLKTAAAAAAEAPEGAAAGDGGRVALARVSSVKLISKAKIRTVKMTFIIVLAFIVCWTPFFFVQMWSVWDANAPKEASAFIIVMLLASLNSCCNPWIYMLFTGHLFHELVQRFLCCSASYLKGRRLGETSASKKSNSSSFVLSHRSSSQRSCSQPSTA

Mus musculus [4] = experiment: Improvement in paternal nurturing behavior in CD38 knock out Slc:ICR mouse sire model of autism spectrum disorder assessed as increase in parental scores to retrieve pups by sires at 100 ng/100 g, ip administered as single dose measured after 48 hrs by parental retrieval test; assay type: functional, organism-based; how it was run: as §2
[5] = target: T3, Oxytocin receptor (Homo sapiens) (UniProt P30559); experiment: Agonist activity at human OTR receptor expressed in HEK293 cells measured at 3 secs interval for 5 mins by fura-2/AM dye based micro spectrofluorometric method relative to OT; assay type: cell-based
T3 sequence (whole entry): T2 sequence (P30559 whole entry)
How it was run: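 HEK-293 cells stably expressing human OTR (G418-selected) were loaded with fura-2/AM (final […] as printed) at 37 °C for 30 min, then washed in HEPES-buffered saline, pH 7.4. F340/F380 ratio was read every 3 s for 5 min at 37 °C, normalized to 10-s pre-application baseline, as % of maximal OT response. Three independent experiments, 20 cells per dish; EC50 derived.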

Mus musculus [6] = experiment: Improvement in paternal nurturing behavior in CD38 knock out Slc:ICR mouse sire model of autism spectrum disorder assessed as parental scores to retrieve pups by sires at 100 ng/100 g, ip administered as single dose measured after 24 hrs by parental retrieval test (reference value: 0 +/- 0 No units); assay type: functional
Mus musculus [7] = experiment: Improvement in paternal nurturing behavior in CD38 knock out Slc:ICR mouse sire model of autism spectrum disorder assessed as parental scores to retrieve pups by sires at 100 ng/100 g, ip administered as single dose measured after 6 hrs by parental retrieval test; assay type: functional, organism-based; how it was run: as §2

Vasopressin V1a receptor, sequence (P37288 whole entry): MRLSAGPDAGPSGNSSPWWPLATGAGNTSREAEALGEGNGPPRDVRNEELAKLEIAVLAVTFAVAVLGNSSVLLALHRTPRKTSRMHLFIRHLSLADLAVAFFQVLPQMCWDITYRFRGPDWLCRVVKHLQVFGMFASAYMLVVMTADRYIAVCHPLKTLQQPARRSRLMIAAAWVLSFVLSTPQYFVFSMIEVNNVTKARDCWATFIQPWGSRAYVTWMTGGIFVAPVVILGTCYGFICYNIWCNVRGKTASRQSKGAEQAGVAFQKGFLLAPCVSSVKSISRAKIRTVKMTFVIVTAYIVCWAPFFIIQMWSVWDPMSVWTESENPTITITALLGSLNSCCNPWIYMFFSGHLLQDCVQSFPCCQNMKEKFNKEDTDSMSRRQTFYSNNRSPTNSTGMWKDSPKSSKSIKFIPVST

| Emax [5] | Structure (SMILES) | Activity (Mus musculus [1]) | Activity (Mus musculus [2]) | Activity (Mus musculus [3]) | EC50 (Vasopressin V1a receptor) | EC50 (Vasopressin V1b receptor) | EC50 (Oxytocin receptor) | Activity (Mus musculus [4]) | Activity (Mus musculus [6]) | Activity (Mus musculus [7]) |
| --- | --- | --- | --- | --- | --- | --- | --- | --- | --- | --- |
| 0% | CCCCCCCCCCCCCCCCOC(=O)Oc1ccc(C[C@@H]2NC(=O)[C@@H](NC(=O)CCCCCCCCCCCCCCC)CSSC[C@@H](C(=O)N3CCC[C@H]3C(=O)N[C@@H](CC(C)C)C(=O)NCC(N)=O)NC(=O)[C@H](CC(N)=O)NC(=O)[C@H](CCC(N)=O)NC(=O)[C@H]([C@@H](C)CC)NC2=O)cc1 | Active | 2 | Active | > 100 µM | > 100 µM | > 100 µM | inactive | 5.2 |  |
|  | CC[C@H](C)[C@@H]1NC(=O)[C@H](Cc2ccc(O)cc2)NC(=O)[C@@H](N)CSSC[C@@H](C(=O)N2CCC[C@H]2C(=O)N[C@@H](CC(C)C)C(=O)NCC(N)=O)NC(=O)[C@H](CC(N)=O)NC(=O)[C@H](CCC(N)=O)NC1=O [OXYTOCIN] |  | 5.3 |  |  |  |  |  | 0 | inactive |
| 15.3% | CCCCCCCCCCCCCCCC(=O)N[C@H]1CSSC[C@@H](C(=O)N2CCC[C@H]2C(=O)N[C@@H](CC(C)C)C(=O)NCC(N)=O)NC(=O)[C@H](CC(N)=O)NC(=O)[C@H](CCC(N)=O)NC(=O)[C@H]([C@@H](C)CC)NC(=O)[C@H](Cc2ccc(OC(=O)OCCCCCCCCCCCCCC)cc2)NC1=O |  | 6.8 |  | > 100 µM | > 100 µM |  |  | 3.1 |  |
| 0% | CCCCCCCCCCCCCCCOC(=O)Oc1ccc(C[C@@H]2NC(=O)[C@@H](NC(=O)CCCCCCCCCCCCCCC)CSSC[C@@H](C(=O)N3CCC[C@H]3C(=O)N[C@@H](CC(C)C)C(=O)NCC(N)=O)NC(=O)[C@H](CC(N)=O)NC(=O)[C@H](CCC(N)=O)NC(=O)[C@H]([C@@H](C)CC)NC2=O)cc1 |  | 3.9 |  | > 100 µM | > 100 µM | > 100 µM |  | 2.9 |  |
|  | CCCCCCCCCCCCCCCNC(=O)Oc1ccc(C[C@@H]2NC(=O)[C@@H](NC(=O)CCCCCCCCCCCCCCC)CSSC[C@@H](C(=O)N3CCC[C@H]3C(=O)N[C@@H](CC(C)C)C(=O)NCC(N)=O)NC(=O)[C@H](CC(N)=O)NC(=O)[C@H](CCC(N)=O)NC(=O)[C@H]([C@@H](C)CC)NC2=O)cc1 |  | 2 |  | > 100 µM | > 100 µM | > 10 µM |  | 3.1 |  |

| Structure (SMILES) | Emax [5] | Activity (Mus musculus [1]) | Activity (Mus musculus [2]) | Activity (Mus musculus [3]) | EC50 (Vasopressin V1a receptor) | EC50 (Vasopressin V1b receptor) | EC50 (Oxytocin receptor) | Activity (Mus musculus [4]) | Activity (Mus musculus [6]) | Activity (Mus musculus [7]) |
| --- | --- | --- | --- | --- | --- | --- | --- | --- | --- | --- |
| CCCCCCCCCCCCCCCC(=O)N[C@H]1CSSC[C@@H](C(=O)N2CCC[C@H]2C(=O)N[C@@H](CC(C)C)C(=O)NCC(N)=O)NC(=O)[C@H](CC(N)=O)NC(=O)[C@H](CCC(N)=O)NC(=O)[C@H]([C@@H](C)CC)NC(=O)[C@H](Cc2ccc(OC(=O)NCCCCCCCCCCCCCC)cc2)NC1=O | 0% |  | 3.3 |  | > 100 µM | > 100 µM | > 100 µM |  | 3.6 |  |
| CCCCCCCCCCCCCCCCNC(=O)Oc1ccc(C[C@@H]2NC(=O)[C@@H](NC(=O)CCCCCCCCCCCCCCC)CSSC[C@@H](C(=O)N3CCC[C@H]3C(=O)N[C@@H](CC(C)C)C(=O)NCC(N)=O)NC(=O)[C@H](CC(N)=O)NC(=O)[C@H](CCC(N)=O)NC(=O)[C@H]([C@@H](C)CC)NC2=O)cc1 | 0% |  | 1.9 |  | > 100 µM | > 100 µM | > 100 µM |  | 3.4 |  |
